# Assay results from ChEMBL document CHEMBL1821701, “Stereochemical analysis of leubethanol, an anti-TB-active serrulatane, from Leucophyllum frutescens” (2011).
# Legend:
# Format in all cases: functional
# [1] = test system: Mycobacterium tuberculosis; test: Antitubercular activity against multidrug-resistant Mycobacterium tuberculosis CIBIN/UMF15:99 isolate by microplate Alamar blue assay
# Method in brief: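 Modified microplate Alamar Blue assay. H37Rv ATCC 27294 is susceptible to streptomycin, isoniazid, rifampin, ethambutol and pyrazinamide. Clinical isolate CIBIN/UMF15:99 is resistant to the same five drugs. Test stocks were 2 mg/mL in 20% DMSO in Middlebrook 7H9 broth, filter-sterilized. Final concentrations ran from 100 to 0.78 µg/mL. Read-out was MIC, at least in triplicate.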
# [2] = test system: Mycobacterium tuberculosis; test: Antitubercular activity against multidrug-resistant Mycobacterium tuberculosis CIBIN/UMF15:99 isolate by microplate Alamar blue assay relative to streptomycin
# [3] = test system: Mycobacterium tuberculosis; test: Antitubercular activity against multidrug-resistant Mycobacterium tuberculosis CIBIN/UMF15:99 isolate by microplate Alamar blue assay relative to rifampin
SMILES,MIC [1] [µg/mL],Ratio [2],Ratio [3]
CC[C@@H](CO)NCCN[C@@H](CC)CO [ETHAMBUTOL],8,,
NNC(=O)c1ccncc1 [ISONIAZID],3.1,,
CC(C)=CCC[C@H](C)[C@@H]1CC[C@@H](C)c2c(O)cc(C)cc21 [LEUBETHANOL],6.3,16,16
CO[C@H]1/C=C/O[C@@]2(C)Oc3c(C)c(O)c4c(O)c(c(/C=N/N5CCN(C)CC5)c(O)c4c3C2=O)NC(=O)/C(C)=C\C=C\[C@H](C)[C@H](O)[C@@H](C)[C@@H](O)[C@@H](C)[C@H](OC(C)=O)[C@@H]1C [RIFAMPIN],> 100,,
CN[C@@H]1[C@H](O[C@H]2[C@H](O[C@H]3[C@H](O)[C@@H](O)[C@H](N=C(N)N)[C@@H](O)[C@@H]3N=C(N)N)O[C@@H](C)[C@]2(O)C=O)O[C@@H](CO)[C@H](O)[C@H]1O [STREPTOMYCIN],> 100,,
